Assay [1] relates to MT4. Nature of the assay: Concentration of compound required to achieve 50% protection of MT-4 cells against HIV-1 virus induced cytopathic effect. Type of assay: functional, cell-based. To be noted: Homo sapiens. Summed up:
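HIV-1-infected MT-4 cells, scored for protection against virus-induced cytopathic effect. EC50 is the concentration protecting 50% of cells, given as the mean (± standard deviation or range) of at least two separate experiments.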
On the technique in general: Cytopathic effects are the visible damage that an infection or toxin causes in cultured cells.

Assay [2] deals with MT4. The assay can be described thus: Concentration of compound required to reduce the viability of mock infected MT-4 cells against HIV-1 by 50%. Type of assay: functional. To be noted: Homo sapiens. Summed up: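 Mock-infected MT-4 cells were exposed to the compound, and viability was measured. CC50 is the concentration that lowers the viability of these uninfected cells by 50%. Values are means (± standard deviation or range) from at least two separate experiments.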

Assay [3] is described as follows: CC50/EC50 ratio expressed as selectivity index(SI). Type of assay: functional. Summed up: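 Ratio of two MT-4 values from this work. CC50 is the concentration that reduces the viability of mock-infected MT-4 cells by 50%. EC50 is the concentration giving 50% protection of HIV-1-infected MT-4 cells against virus cytopathic effect. Both are means (± standard deviation or range) of at least two separate experiments.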

Structures are written as SMILES. Some results are limits rather than exact numbers.

The term EC50 denotes the concentration at which the effect is half-maximal. The low end stands for greater potency, the high end for weaker potency. One may read the CC50 as the concentration that lowers cell viability or growth by half. Lower therefore signals harm at low concentration. Regarding `Cc1c(Sc2ccccc2)n(COCc2ccccc2)c(=O)[nH]c1=O`, the EC50 in assay [1] was 0.088 µM. For the same molecule, the midpoint of cytotoxicity in assay [2], the CC50, lay at 95 µM. In addition, the Ratio in assay [3] worked out at 1080.
Consider `COCCOCn1c(Sc2ccccc2)c(C)c(=O)[nH]c1=O`, for which, in assay [1], the response was half-maximal at 8.7 µM (EC50). Also, half-maximal cytotoxicity in assay [2] (CC50) was put at 299 µM. Besides, the Ratio in assay [3] was 34.
The corresponding values for `Cc1c(Sc2ccccc2)n(COCCO)c(=O)[nH]c1=O` [HEPT] are 6.5 µM, greater than 500 µM and greater than 77.
In the case of `Cc1c(Sc2ccccc2)n(COCCCl)c(=O)[nH]c1=O`, the EC50 in assay [1] is 1.5 µM. In assay [2], this molecule came in with a CC50 of 196 µM. For the same molecule, the Ratio in assay [3] is 131.
With `Cc1cn([C@H]2C[C@H](N=[N+]=[N-])[C@@H](CO)O2)c(=O)[nH]c1=O` [ZIDOVUDINE], the EC50 in assay [1] amounted to 0.003 µM. The Ratio in assay [3] turned out to be 2600.
On to `Cc1c(Sc2ccccc2)n(COCCN=[N+]=[N-])c(=O)[nH]c1=O`, for which the EC50 in assay [1] was 5.8 µM. The same molecule had a CC50 in assay [2] of 186 µM. In addition, the Ratio in assay [3] amounted to 32.
As for `Cc1c(Sc2ccccc2)n(COCCOCc2ccccc2)c(=O)[nH]c1=O`, the EC50 in assay [1] is greater than 20 µM. Moreover, in assay [2], the midpoint of cytotoxicity, the CC50, lay at 45 µM. Also, the Ratio in assay [3] was less than 2.3.
The corresponding values for `CCc1c(Sc2ccccc2)n(COCc2ccccc2)c(=O)[nH]c1=O` are 0.0059 µM, 34 µM and 5800.
In assay [1], `Cc1c(Sc2ccccc2)n(COCCF)c(=O)[nH]c1=O` gave an EC50 of 1.1 µM. In assay [2], this molecule yielded a CC50 of 209 µM. Moreover, the Ratio in assay [3] amounted to 190.
Regarding `CCOCn1c(Sc2ccccc2)c(CC)c(=O)[nH]c1=O`, the midpoint of the response in assay [1], the EC50, lay at 0.019 µM. In assay [2], this molecule had a CC50 of 161 µM. In addition, in assay [3], the Ratio is 8500.
`CCOCn1c(Sc2ccccc2)c(C)c(=O)[nH]c1=O` came in with an EC50 in assay [1] of 0.33 µM. The same molecule yielded a CC50 in assay [2] of 231 µM. In assay [3], the Ratio turned out to be 700.
Turning to `CCc1c(Sc2ccccc2)n(COCCO)c(=O)[nH]c1=O`, the EC50 in assay [1] was 0.12 µM.
